Assay outcomes as filed in PubChem.
Granule exo inh – lytic granule exocytosis inhibition | TALL-104 LAMP-1 surface exposure, flow cytometry; cells stimulated with thapsigargin and PMA | inhibition, % at 10 µM | 360,000 compounds, 0.66% hits | AID 651702;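 active means inhibition above about 55%, limit read from the data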
UPR XBP1 act – activators of adaptive arm of unfolded protein response (XBP1); 330,000 compounds, 0.33% hits; activation, % at 20 µM; CHO-XBP1 luciferase reporter, IRE1-XBP1 UPR activation, luminescence; percent of tunicamycin response, DMSO as zero;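 active means versus positive control, 20 µM dose yields 30% or more activation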;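 further: 100% = tunicamycin at 10 µg/mL and 0% = DMSO only wells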
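Material: IRE1-XBP1 luciferase reporter CHO line / Quantity: one thousand reporter cells per well / Buffer or medium: F12 with 10% serum / Compound: 20 µM single concentration, DMSO 1% / Times: 6 h treatment, 37 °C / Detection: Steady-Glo luciferase glow luminescence, 10 min after reagent addition / Benchmarks: tunicamycin high, DMSO low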
UPR CHOP act – apoptotic UPR (CHOP) activation. CHO-CHOP luciferase reporter, luminescence; percent of tunicamycin response over DMSO baseline. activation, % at 10 µM. 330,000 compounds, 0.34% hits;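 active means at 10 µM dose, activation of 40% or more, normalized to positive control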;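 further: 100% = tunicamycin at 10 µg/mL and 0% = DMSO alone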
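Test system: CHO CHOP reporter cells. Input: 500 CHO-CHOP cells per well. Medium: F12 with 10% FBS. Technique: luciferase luminescence. Measure: percent activation relative to tunicamycin control. Dosing: 10 µM compound, 0.5% DMSO. Timing: 16-18 h cell attachment, then 6 h compound exposure, 37 °C.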
ABHD5-PLIN5 inh – ABHD5-PLIN5 protein interaction inhibition; Q00G26+Q8WTS1; Split G. princeps luciferase complementation, luminescence, 4 h; inhibition, % at 4 µM; 360,000 compounds, 0.78% hits; AID 602281;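 active means inhibition above the mean inhibition across every tested compound plus 3 SD, cut at about 22% in these data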;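 further: 0% = DMSO only wells and the 100% control is not disclosed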
Mdm2 MdmX PPI – disrupts the human Mdm2-MdmX interaction. O15151+Q00987. SaOS-2 split-luciferase Mdm2/MdmX complementation, luminescence. inhibition, % at 8 µM. 330,000 compounds, 3% hits. AID 485346;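 active means inhibition of at least 50% at 8 µM in the primary screen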
ABHD5-PLIN5 conf – ABHD5-PLIN5 interaction inhibition, confirmed; shares compounds with ABHD5-PLIN5 inh; biochemical ABHD5-PLIN5 interaction, luminescence; inhibition, % at 4 µM; 2,200 compounds, 67% hits; AID 651612; in the data active means inhibition above about 23%;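 further: 0% = DMSO vehicle wells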
HNF4 counter – active in HNF4 split-luciferase counter-screen for ABHD5-PLIN5 inhibitors | AID 651674 | 2,200 compounds, 77% hits | HNF4 dimerization, luminescence, biochemical | shares compounds with ABHD5-PLIN5 inh | inhibition, % at 4 µM;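 active means mean inhibition across replicate wells exceeding the computed hit threshold, cut at about 13% in these data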;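 further: light from luciferase halves that rejoin when HNF4 fusion proteins dimerize; 0% = DMSO only wells and the 100% control is not given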
Target sequence (P41235 whole entry, looked up, the tested form may be a part): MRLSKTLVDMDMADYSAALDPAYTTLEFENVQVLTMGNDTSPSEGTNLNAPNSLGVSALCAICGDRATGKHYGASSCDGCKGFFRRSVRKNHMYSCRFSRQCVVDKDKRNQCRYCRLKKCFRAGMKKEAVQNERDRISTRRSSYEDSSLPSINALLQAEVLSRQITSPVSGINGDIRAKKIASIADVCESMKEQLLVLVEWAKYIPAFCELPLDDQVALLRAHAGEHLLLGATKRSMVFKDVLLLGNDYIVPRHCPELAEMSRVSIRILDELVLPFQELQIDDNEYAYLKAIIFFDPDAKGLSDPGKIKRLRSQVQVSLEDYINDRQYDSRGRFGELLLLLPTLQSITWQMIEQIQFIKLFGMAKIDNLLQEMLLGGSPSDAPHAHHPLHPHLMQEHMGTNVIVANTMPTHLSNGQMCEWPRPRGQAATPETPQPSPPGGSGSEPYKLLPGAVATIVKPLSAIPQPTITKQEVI
* hit, by the source's call; / = no result given. Compounds with a hit are over-represented: about 4% of the library has one in this group of screens.

SMILES	Granule exo inh	UPR XBP1 act	UPR CHOP act	ABHD5-PLIN5 inh	Mdm2 MdmX PPI	ABHD5-PLIN5 conf	HNF4 counter
CCOc1cc(/C=C/C(=O)c2ccc(OC)c(CN3CCOCC3)c2)cc(Br)c1O	-12.2	-7.0	6.7	23.4*	45.6	29.6*	23.9*
COc1ccc(C(=O)c2c(C)c3ccccc3n2CC(O)CNC(C)C)cc1 (configuration not stated)	13.6	4.0	1.2	26.4*	42.6	5.5	0.1
Cc1ccc(/C=C/C(=O)Nc2ccc(Oc3ccccc3)cc2)o1	13.7	/	/	24.2*	/	10.1	39.0*
COc1ccc(S(=O)(=O)NCC(c2cccnc2)N2CCN(c3ccc(F)cc3)CC2)cc1C (configuration not stated)	-0.8	/	/	9.4	/	/	/
CCCCn1c(=O)n(CC(=O)Nc2ccc(C)c(Cl)c2)c(=O)c2c1ncn2Cc1ccco1	-2.1	-6.0	-0.5	35.7*	21.7	26.1*	9.2
CC(C)C(=O)Nc1ccc(NC(=O)CCc2ccccc2)cn1	-2.2	-1.1	-0.1	0.8	-2.7	/	/
O=C(C[C@H]1C[C@H](C(=O)N2CCCCC2)[C@@]2(CCc3ccccc3)c3[nH]c4ccc(Cl)cc4c3CCN2C1=O)NCCc1ccccn1	13.0	10.4	15.9	0.3	25.8	/	/
N#C/C(=C\c1ccccc1)C(=O)N1CCN(c2ccccc2F)CC1	-15.0	-3.7	3.5	37.9*	26.1	51.9*	38.5*
O=C1/C(=C\c2ccncc2)CCc2ccccc21	-2.2	0.3	1.1	31.8*	29.3	63.3*	60.0*
O=S(=O)(Nc1ccc(C(O)(C(F)(F)F)C(F)(F)F)cc1)c1ccc(Cl)c2nonc12	5.6	/	/	42.0*	/	51.4*	47.7*
O=C(NC1CCCCC1)C(C1CC1)n1c(=O)c(-c2ccccc2)nc2ccccc21 (configuration not stated)	-1.6	/	/	-4.8	/	/	/
Cc1csc2nc(O)c(C(=O)NC3CCCCCC3)c(=O)n12	5.6	-2.5	2.0	-5.0	22.6	/	/
COc1ccc(OCC(=O)Nc2ccccc2N2CCN(C)CC2)cc1	12.1	0.2	0.8	2.0	0.8	/	/
Cc1ccc(/C=C/C(=O)NCc2cccs2)o1	32.7	-0.3	-0.4	24.5*	10.7	14.4	18.0*
Cc1nonc1NC(=O)CSc1cn[nH]n1	-13.0	5.2	3.5	-0.4	1.2	/	/
Cc1cccc2sc(N(CCCN(C)C)C(=O)c3ccc(Cl)s3)nc12	-5.2	-0.3	-0.1	25.3*	22.0	15.7	8.1
O=C1/C(=C\c2ccccc2)CN(C(=O)CCN2CCCCC2)C/C1=C/c1ccccc1	83.2*	/	/	98.3*	/	103.1*	108.0*
O=C(O)c1ccccc1Sc1c([N+](=O)[O-])cc(C(F)(F)F)cc1[N+](=O)[O-]	3.7	-1.1	-1.3	27.0*	-2.6	46.5*	29.5*
Cn1c(NCCN2CCCCC2)cc(=O)n(C)c1=O	11.8	-1.2	-4.4	27.7*	11.5	-0.8	2.8
COC(=O)c1cc(S(=O)(=O)NCc2ccccc2Cl)c[nH]1	5.9	-5.2	0.7	6.0	4.7	/	/
CCCCn1c(N)c(N(CC(C)C)C(=O)COC(=O)Cc2cccc(OC)c2)c(=O)[nH]c1=O	-5.7	3.0	2.5	5.1	11.3	/	/
CCCCc1[nH]c(=O)c(C#N)c2c1CSC(C)(C)C2	3.1	-0.3	-0.6	-6.6	-20.8	/	/
Clc1ccc(-c2nc3ccc(Cl)cn3c2Cc2cccc(Cl)c2)cc1	1.6	/	/	-4.0	/	/	/
O=C(CSc1nnc2ccc(-c3cccnc3)nn12)Nc1ccc(F)cc1F	-1.3	-1.6	-1.8	-7.2	9.3	/	/
O=C(CSCc1ccccc1Cl)NNC(=S)Nc1ccccc1	-3.2	-2.0	0.1	1.4	-15.7	/	/
SMILES	Granule exo inh	UPR XBP1 act	UPR CHOP act	ABHD5-PLIN5 inh	Mdm2 MdmX PPI	ABHD5-PLIN5 conf	HNF4 counter
O=C1C(Cl)=C(N2CCCCCC2)C(=O)N1c1ccc(Cl)cc1	-0.7	-4.6	2.4	3.8	22.9	/	/
Cc1cccc(N2CCN(c3cc(C)nc4nnnn34)CC2C)c1 (configuration not stated)	-2.5	3.0	0.3	3.7	2.5	/	/
Cc1cccc(C)c1NC(=O)Cn1cnc2c(=O)n(C)c(=O)n(C)c21	0.5	1.1	1.4	2.2	1.6	/	/
CCOC(=O)c1c(NC(=O)CSc2nnnn2-c2ccc3c(c2)OCO3)sc(C)c1C	-19.1	-1.8	-1.3	-6.1	33.3	/	/
N=C1C(c2nc(-c3ccc(Br)cc3)cs2)=C(O)CN1NC(=O)c1ccc([N+](=O)[O-])cc1	-0.4	-2.5	-0.8	13.1	19.6	/	/
Cc1cc(C)c2cccc(N)c2n1	1.7	10.7	-0.9	3.5	-12.7	/	/
O=C(Cc1ccccc1)NC(=S)Nc1cc(C(F)(F)F)ccc1Cl	-1.8	-2.3	-0.7	-13.1	-3.7	/	/
O=C1/C(=C/c2ccncc2)CCC/C1=C\c1ccncc1	4.7	/	/	99.4*	/	104.1*	109.2*
O=[N+]([O-])c1cc(C(F)(F)F)cc([N+](=O)[O-])c1Sc1n[nH]c(C(F)(F)F)n1	-2.0	1.4	-2.1	45.2*	1.2	75.3*	56.3*
O=C(O)c1cc([N+](=O)[O-])c(Sc2nc3ccccc3[nH]2)c([N+](=O)[O-])c1	-9.9	-3.7	-0.6	34.9*	18.9	52.8*	54.2*
CCOC(=O)c1ccc(N=c2sc(C(=O)OC)cc(=O)n2Cc2ccc3c(c2)OCO3)cc1	-0.6	-0.7	18.3	-9.4	33.3	/	/
CN(C)c1ccc(/C=C/c2ccc3ccccc3n2)cc1	21.2	/	/	8.7	/	/	/
O=C1/C(=C\c2ccc(Cl)c(Cl)c2)CN(C(=O)CCN2CCOCC2)C/C1=C/c1ccc(Cl)c(Cl)c1	65.3*	/	/	98.9*	/	103.4*	107.9*
COc1ccccc1C(=O)NC(=O)COC(=O)Cc1n[nH]c(=O)c2ccccc12	1.6	-1.6	0.2	7.5	15.9	/	/
CC(C)(C)NC(=O)C(c1ccc(C(F)(F)F)cc1)n1c(=O)c(-c2ccco2)nc2ccccc21 (configuration not stated)	2.3	/	/	60.0*	/	87.3*	37.5*
COc1ccc(C)c2sc(N(CCCN(C)C)C(=O)c3ccc4c(c3)OCCO4)nc12	-2.2	3.7	0.7	23.4*	40.1	17.2	7.9
CCCC(=O)NC(c1ccco1)c1cc([N+](=O)[O-])c2cccnc2c1O (configuration not stated)	-5.3	-4.3	8.4	35.0*	45.4	16.7	24.4*
Cc1ccc2[nH]c3c(NCc4ccco4)ncnc3c2c1	0.1	6.0	14.0	3.2	-50.5	/	/
O=[N+]([O-])c1ccc(Sc2ccncn2)c([N+](=O)[O-])c1	2.6	/	/	28.8*	/	41.0*	41.2*
N#Cc1c(-c2ccccc2)nc(N2CCN(Cc3ccccc3)CC2)[nH]c1=O	0.8	-1.5	0.6	-9.2	17.2	/	/
